Screening data: PubChem BioAssay, several laboratories
SKN-1 block: C. elegans SKN-1 inhibition. C. elegans VP596 Pgst-4::GFP/RFP ratio, acrylamide-induced, 24 h. inhibition, % at 21.8 µM. hit rate 0.49% among 360,000. AID 624304;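 active = interference check ratio from 0.5 to 1.5 plus GFP to RFP signal ratio inhibition reaching or exceeding a fixed threshold, cut at about 30% in these data, passing the limit was not always enough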
MT1-MMP act inh: MT1-MMP (human) activation inhibition; P50281; HT1080 RFP-PRO-GFP cells, GFP/RFP ratio fluorescence, overnight; percent of plate control window, DMSO zero; GFP/RFP ratio change, % at 20 µM; hit rate 0.061% among 360,000; AID 651647;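 active = GFP/RFP ratio change of at least 30% with cell ATP level not reduced by more than half and red fluorescence within 50% of control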
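Read-out: GFP/RFP fluorescence ratio; Test system: RFP-PRO-GFP reporter HT1080 cells; Compound dosing: single-point 20 µM compound, 1% DMSO; Times: overnight compound exposure at 37 °C.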
proKLK7 act: activates the human kallikrein-7 zymogen; P49862; purified proKLK7, EDANS-DABCYL substrate fluorescence; 100% is mature enzyme control, 0% vehicle; activation, % at 7 µM; hit rate 0.9% among 370,000;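 active = activation above the mean of all tested compounds plus 3 SD, computed per campaign excluding outliers beyond control limits, cut at about 13% in these data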
Tn7 DDE FP: DD(E)-Tn7 binding inhibition, primary FP screen; P02675; hit rate 0.13% among 370,000; inhibition, % at 8.3 µM; FP displacement of FITC-Tn7 peptide from fibrin DD(E); 0% = median of compound wells per plate;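 active = inhibition above the mean of compounds falling within the control limits plus 3 SD of them, cut at about 14% in these data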
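system = human fibrin DD(E) protein | quantity = DD(E) 2 µM final | medium = Tris/NaCl/CaCl2 buffer, pH 7.8 | also added = labelled Tn7 tracer, 0.1 µM | compound dosing = single point at 8.3 µM | timing = compound with protein 10 min, then 3 h after probe, room temperature | signal = FP measurement | benchmarks = Aha-Tn7 high control | repeats = one replicate per compound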
DDE Tn6 FP inh: DD(E)-Tn6 binding inhibition, primary FP screen | P02675 | Fibrin DD(E) TRITC-Tn6 fluorescence polarization displacement | inhibition, % at 8.3 µM | hit rate 0.21% among 370,000 | AID 720509;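 active = inhibition above a per-campaign cutoff: mean of compounds within control limits plus 3 SD, cut at about 15% in these data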
Neddylation inh: inhibitors of human cullin neddylation; TR-FRET cullin neddylation, biochemical; calls only at 25 µM; hit rate 0.58% among 360,000; in the data active = inhibition above about 36%
Target sequence (P61081 whole entry, looked up): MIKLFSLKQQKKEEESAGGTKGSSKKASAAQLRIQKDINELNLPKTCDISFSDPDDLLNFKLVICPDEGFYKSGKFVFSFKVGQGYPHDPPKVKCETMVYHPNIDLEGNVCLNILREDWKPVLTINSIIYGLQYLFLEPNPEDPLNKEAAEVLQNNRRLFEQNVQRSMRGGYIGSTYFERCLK
Target sequence (Q13564 whole entry, looked up): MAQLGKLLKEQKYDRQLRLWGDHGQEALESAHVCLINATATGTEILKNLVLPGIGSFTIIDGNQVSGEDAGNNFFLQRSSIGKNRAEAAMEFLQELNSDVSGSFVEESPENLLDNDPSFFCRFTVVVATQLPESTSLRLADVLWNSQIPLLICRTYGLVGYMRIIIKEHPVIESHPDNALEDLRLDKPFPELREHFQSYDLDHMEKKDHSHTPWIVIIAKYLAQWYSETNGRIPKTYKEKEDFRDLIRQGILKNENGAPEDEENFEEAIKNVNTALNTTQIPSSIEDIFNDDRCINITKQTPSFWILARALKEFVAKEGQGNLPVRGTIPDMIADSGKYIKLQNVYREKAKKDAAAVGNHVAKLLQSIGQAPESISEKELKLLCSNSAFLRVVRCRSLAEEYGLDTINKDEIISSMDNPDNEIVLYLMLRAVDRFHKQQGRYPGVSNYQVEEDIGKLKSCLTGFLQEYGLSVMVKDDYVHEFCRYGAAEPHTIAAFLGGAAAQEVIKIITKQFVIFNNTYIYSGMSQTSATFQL
KLK7 act conf: confirmation of human kallikrein-7 zymogen activators; shares compounds with proKLK7 act; purified proKLK7, EDANS-DABCYL substrate fluorescence; scaled: vehicle 0, mature enzyme 100; activation, % at 7 µM; hit rate 68% among 3,200;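 active = activation, as change over the incubation, above the mean of all tested compounds plus 3 SD, cut at about 13% in these data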
EDANS-DABCYL int: fluorescence interference counter-screen for KLK7 activators; EDANS-DABCYL substrate fluorescence interference, no enzyme, 4 h; solvent 0%, active enzyme control 100%; shares compounds with proKLK7 act; hit rate 80% among 3,200; activation, % at 7 µM;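 active = activation above the all-compound mean plus 3 SD, ignoring values outside control-based bounds, cut at about 4.8% in these data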;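 note: value is the 4 h activation minus the activation read at time zero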
EDANS interf: EDANS fluorescence interference in dose response, no enzyme. shares compounds with proKLK7 act. EDANS-DABCYL peptide fluorescence interference. EC50, µM. hit rate 20% among 250;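 active = compounds that raise the fluorescence signal in this interference counterscreen, with EC50 at or below 10 µM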;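 note: intact quenched peptide substrate alone read at 355 nm excitation and 520 nm emission; signal is fluorescence gain from T0 to T4 after four hours at room temperature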
Of the large screens only hits and unclear results are named; the others gave an inactive call (follow-up assays come after a bar, where shown). Shown are actives, neighbours in structure and some others; about 2.2% of the full set was active somewhere.

COCCCn1c(C(=O)NCCN2CCOCC2)cc2c(=O)n3ccccc3nc21	proKLK7 act 83 (not shown: Neddylation inh) | KLK7 act conf 72 | EDANS-DABCYL int 75
CCN(CC)CCNS(=O)(=O)c1ccc2c3c(cccc13)C(=O)N2	proKLK7 act 100 (not shown: Neddylation inh) | KLK7 act conf 58 | EDANS-DABCYL int 70
COc1ccccc1NS(=O)(=O)c1cccc(C(=O)N/N=C/c2cn(-c3ccccc3)nc2-c2ccccc2)c1	proKLK7 act 17.9, Neddylation inh active | KLK7 act conf inactive | EDANS-DABCYL int inactive
O=C(CSc1nc2nc(-c3cccs3)cc(C(F)(F)F)c2c(=O)[nH]1)NCc1ccco1	proKLK7 act 15.9 (not shown: Neddylation inh) | KLK7 act conf inactive | EDANS-DABCYL int inactive
CC1=C(C#N)C(c2cccnc2)C2=C(N1)c1ccccc1C2=O (stereo not drawn)	none
COc1cc(C2Nc3ccccc3C(=O)N2NS(C)(=O)=O)ccc1O (stereo not drawn)	proKLK7 act 27.1 | KLK7 act conf inactive | EDANS-DABCYL int 6.8
Cc1cccn2c(=O)c3cc(C(=O)NCCN4CCOCC4)c(=N)n(Cc4ccc(F)cc4)c3nc12	proKLK7 act 17 (not shown: Neddylation inh) | KLK7 act conf inactive | EDANS-DABCYL int inactive
COCc1c(C(=O)NCC2COc3ccccc3O2)oc2ccccc12 (stereo not drawn)	none
CSc1ccc(/C=C/C(=O)c2ccc(O)cc2)cc1	proKLK7 act 28.0 | KLK7 act conf inactive | EDANS-DABCYL int inactive
CC(=O)N1CCN(Cc2nc3cc(NC(=O)COc4ccccc4)ccc3n2C)CC1	none
Cc1cccc(C2Nc3ccccc3C(=O)N2c2ccccc2)n1 (stereo not drawn)	proKLK7 act 19 (not shown: Neddylation inh) | KLK7 act conf 40 | EDANS-DABCYL int 43
Cc1ccc2nc(-c3ccc(NC(=O)CSc4nnc(-c5cc(C)[nH]n5)n4N)cc3)sc2c1	proKLK7 act 33 (no result: SKN-1 block, MT1-MMP act inh, Neddylation inh) | KLK7 act conf inactive | EDANS-DABCYL int inactive
COc1cccc(N=c2oc3ccc(OC)cc3cc2-c2nc3ccccc3[nH]2)c1	none
COc1ccc2cc3[n+](cc2c1O)CCc1cc2c(cc1-3)OCO2	none
COc1ccc(C(=O)CC(=O)c2ccc(OC)cc2)cc1	none
COc1ccc(-c2ccc3nnc(SCC(=O)N4CCCC4)n3n2)cc1	proKLK7 act 15, Neddylation inh active | KLK7 act conf 17 | EDANS-DABCYL int 13 | EDANS interf inactive
FC(F)(F)c1ccc2c(c1)NCC1CCCN21 (stereo not drawn)	proKLK7 act 68 (not shown: Neddylation inh) | KLK7 act conf 46 | EDANS-DABCYL int 47
CC(C)Nc1nc(-c2ccccc2CO)c2sccc2n1	proKLK7 act 22 (not shown: Neddylation inh) | KLK7 act conf 17 | EDANS-DABCYL int 11 | EDANS interf inactive
CN(CC(=O)NC(=O)NC(C)(C)C)CC(=O)Nc1ccccc1Cl	none
COc1ccc(C2C=C(c3ccccc3)Nc3ncnn32)cc1 (stereo not drawn)	proKLK7 act 52 (not shown: Neddylation inh) | KLK7 act conf 71 | EDANS-DABCYL int 74
COc1ccccc1N1C(=O)c2ccccc2NC1c1cc(OC)c(OC)c(OC)c1 (stereo not drawn)	proKLK7 act 22.9 (not shown: Neddylation inh) | KLK7 act conf 13.8 | EDANS-DABCYL int 14.6
CCc1nnc(NC(=O)c2ccc(C)o2)s1	none
CCN(CC)C(=O)Cn1cc(C(=O)C(=O)Nc2ccc3c(c2)OCO3)c2ccccc21	proKLK7 act 57 | KLK7 act conf 24 | EDANS-DABCYL int 44
COCCNC(=O)COC(=O)c1cc(-c2ccc(OC)cc2)nc2ccccc12	proKLK7 act 137, Neddylation inh active | KLK7 act conf 108 | EDANS-DABCYL int 119
CCOC(=O)Nc1cccc(Cl)c1C	none
